Experimental data published in ChEMBL document CHEMBL4431394, “Modifications of a Nanomolar Cyclic Peptide Antagonist for the EphA4 Receptor To Achieve High Plasma Stability” (ACS Med Chem Lett, 2016).
Peptide text beside a SMILES is read from it.

Biological target: Ephrin type-A receptor 4 (Homo sapiens, UniProt P54764)
Assay: Antagonist activity against human EphA4 receptor assessed as inhibition of binding of alkaline phosphatase-fused ephrin-A5 to immobilized EphA4 Fc by ELISA
Conditions: not given

Sequence of Ephrin type-A receptor 4 (P54764 whole entry, the tested form may be a part): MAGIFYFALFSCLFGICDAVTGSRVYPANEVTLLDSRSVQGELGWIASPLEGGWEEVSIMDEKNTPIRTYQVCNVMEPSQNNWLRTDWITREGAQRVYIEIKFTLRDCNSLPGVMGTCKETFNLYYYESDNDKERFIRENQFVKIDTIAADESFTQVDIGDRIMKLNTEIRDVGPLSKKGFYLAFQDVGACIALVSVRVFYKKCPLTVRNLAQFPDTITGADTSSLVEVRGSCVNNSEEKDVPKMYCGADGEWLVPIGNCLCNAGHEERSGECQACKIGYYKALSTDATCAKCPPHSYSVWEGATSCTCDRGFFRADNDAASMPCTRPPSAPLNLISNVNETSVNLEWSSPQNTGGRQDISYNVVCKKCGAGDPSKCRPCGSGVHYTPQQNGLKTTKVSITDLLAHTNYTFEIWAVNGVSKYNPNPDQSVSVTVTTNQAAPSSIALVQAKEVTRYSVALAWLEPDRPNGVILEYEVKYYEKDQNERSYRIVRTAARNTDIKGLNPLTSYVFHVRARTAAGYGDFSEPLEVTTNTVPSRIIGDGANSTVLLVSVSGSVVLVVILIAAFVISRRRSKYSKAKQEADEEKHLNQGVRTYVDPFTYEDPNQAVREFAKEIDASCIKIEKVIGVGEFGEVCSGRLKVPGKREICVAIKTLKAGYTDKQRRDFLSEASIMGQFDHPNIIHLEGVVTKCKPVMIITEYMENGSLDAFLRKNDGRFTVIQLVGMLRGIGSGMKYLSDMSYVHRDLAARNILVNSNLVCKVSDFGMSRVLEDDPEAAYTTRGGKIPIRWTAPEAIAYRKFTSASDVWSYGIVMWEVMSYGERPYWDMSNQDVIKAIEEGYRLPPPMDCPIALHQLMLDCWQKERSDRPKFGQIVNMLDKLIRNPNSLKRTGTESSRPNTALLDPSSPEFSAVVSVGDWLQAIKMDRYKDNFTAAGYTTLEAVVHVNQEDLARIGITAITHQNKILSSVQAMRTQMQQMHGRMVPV

| IC50 [µM] | Structure (SMILES) |
| --- | --- |
| > 10 | CC(C)[C@@H]1NC(=O)[C@@H](NC(=O)[C@H](Cc2ccc(O)cc2)NC(=O)[C@@H]2CCCN2C(=O)CCN)CSSC[C@@H](C(N)=O)NC(=O)[C@H](Cc2c[nH]c3ccccc23)NC(=O)[C@H](CCC(=O)O)NC(=O)[C@H](CCC(=O)O)NC(=O)CCNC(=O)[C@H](CCCNC(=N)N)NC(=O)[C@H](Cc2ccc(O)cc2)NC1=O (HELM PEPTIDE1{[bAla].P.Y.C.V.Y.R.[bAla].E.E.W.C.[am]}$PEPTIDE1,PEPTIDE1,4:R3-12:R3$$$V2.0) |

System: not listed separately
Assay: Half life in mouse plasma assessed as remaining peptide antagonistic activity for inhibition of binding of alkaline phosphatase-fused ephrin-A5 to immobilized EphA4 Fc incubated for 3 days by ELISA
Format: cell-free
Conditions: not given
Outline: (§1)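 Peptide was incubated in mouse plasma or rat CSF for various periods. The residual ability to inhibit ephrin-A5–EphA4 interaction was then measured by ELISA, and the half-life of active peptide was derived from the loss of activity over time.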

| Structure (SMILES) | half-life [h] |
| --- | --- |
| CC(C)[C@@H]1NC(=O)[C@@H](NC(=O)[C@H](Cc2ccc(O)cc2)NC(=O)[C@@H]2CCCN2C(=O)[C@H](C)N)CSSC[C@@H](C(N)=O)NC(=O)[C@H](CO)NC(=O)[C@H](Cc2c[nH]c3ccccc23)NC(=O)[C@H](CO)NC(=O)CCNC(=O)[C@H](CCCNC(=N)N)NC(=O)[C@H](Cc2ccc(O)cc2)NC1=O | < 3 |
| CC(=O)N1CCC[C@H]1C(=O)N[C@@H](Cc1ccc(O)cc1)C(=O)N[C@H]1CSSC[C@@H](C(N)=O)NC(=O)[C@H](CO)NC(=O)[C@H](Cc2c[nH]c3ccccc23)NC(=O)[C@H](CO)NC(=O)CCNC(=O)[C@H](CCCNC(=N)N)NC(=O)[C@H](Cc2ccc(O)cc2)NC(=O)[C@H](C(C)C)NC1=O | > 72 |
| CC(C)[C@@H]1NC(=O)[C@@H](NC(=O)[C@H](Cc2ccc(O)cc2)NC(=O)[C@@H]2CCCN2)CSSC[C@@H](C(N)=O)NC(=O)[C@H](CO)NC(=O)[C@H](Cc2c[nH]c3ccccc23)NC(=O)[C@H](CO)NC(=O)CCNC(=O)[C@H](CCCNC(=N)N)NC(=O)[C@H](Cc2ccc(O)cc2)NC1=O | 15 |
| CC(C)[C@@H]1NC(=O)[C@@H](NC(=O)[C@H](Cc2ccc(O)cc2)NC(=O)[C@@H]2CCCN2C(=O)[C@@H](C)N)CSSC[C@@H](C(N)=O)NC(=O)[C@H](CO)NC(=O)[C@H](Cc2c[nH]c3ccccc23)NC(=O)[C@H](CO)NC(=O)CCNC(=O)[C@H](CCCNC(=N)N)NC(=O)[C@H](Cc2ccc(O)cc2)NC1=O | > 72 |
| CC(C)[C@@H]1NC(=O)[C@@H](NC(=O)[C@H](Cc2ccc(O)cc2)NC(=O)[C@@H]2CCCN2C(=O)CCN)CSSC[C@@H](C(N)=O)NC(=O)[C@H](CCC(=O)O)NC(=O)[C@H](Cc2c[nH]c3ccccc23)NC(=O)[C@H](CCC(=O)O)NC(=O)CCNC(=O)[C@H](CCCNC(=N)N)NC(=O)[C@H](Cc2ccc(O)cc2)NC1=O | > 72 |
| CC(=O)N[C@@H](C)C(=O)N1CCC[C@H]1C(=O)N[C@@H](Cc1ccc(O)cc1)C(=O)N[C@H]1CSSC[C@@H](C(N)=O)NC(=O)[C@H](CO)NC(=O)[C@H](Cc2c[nH]c3ccccc23)NC(=O)[C@H](CO)NC(=O)CCNC(=O)[C@H](CCCNC(=N)N)NC(=O)[C@H](Cc2ccc(O)cc2)NC(=O)[C@H](C(C)C)NC1=O | 72 |

Continued, values first:

| half-life [h] | Structure (SMILES) |
| --- | --- |
| > 72 | CC(C)[C@@H]1NC(=O)[C@@H](NC(=O)[C@H](Cc2ccc(O)cc2)NC(=O)CCCCN)CSSC[C@@H](C(N)=O)NC(=O)[C@H](CO)NC(=O)[C@H](Cc2c[nH]c3ccccc23)NC(=O)[C@H](CO)NC(=O)CCNC(=O)[C@H](CCCNC(=N)N)NC(=O)[C@H](Cc2ccc(O)cc2)NC1=O |
| > 72 | CC(C)[C@@H]1NC(=O)[C@@H](NC(=O)[C@H](Cc2ccc(O)cc2)NC(=O)CCCCCN)CSSC[C@@H](C(N)=O)NC(=O)[C@H](CO)NC(=O)[C@H](Cc2c[nH]c3ccccc23)NC(=O)[C@H](CO)NC(=O)CCNC(=O)[C@H](CCCNC(=N)N)NC(=O)[C@H](Cc2ccc(O)cc2)NC1=O |
| 30 | CC(C)[C@@H]1NC(=O)[C@@H](NC(=O)[C@H](Cc2ccc(O)cc2)NC(=O)CCN)CSSC[C@@H](C(N)=O)NC(=O)[C@H](CO)NC(=O)[C@H](Cc2c[nH]c3ccccc23)NC(=O)[C@H](CO)NC(=O)CCNC(=O)[C@H](CCCNC(=N)N)NC(=O)[C@H](Cc2ccc(O)cc2)NC1=O |
| > 72 | CC(C)[C@@H]1NC(=O)[C@@H](NC(=O)[C@H](Cc2ccc(O)cc2)NC(=O)CCCN)CSSC[C@@H](C(N)=O)NC(=O)[C@H](CO)NC(=O)[C@H](Cc2c[nH]c3ccccc23)NC(=O)[C@H](CO)NC(=O)CCNC(=O)[C@H](CCCNC(=N)N)NC(=O)[C@H](Cc2ccc(O)cc2)NC1=O |
| 6 | CC(C)[C@@H]1NC(=O)[C@@H](NC(=O)[C@H](Cc2ccc(O)cc2)NC(=O)CN)CSSC[C@@H](C(N)=O)NC(=O)[C@H](CO)NC(=O)[C@H](Cc2c[nH]c3ccccc23)NC(=O)[C@H](CO)NC(=O)CCNC(=O)[C@H](CCCNC(=N)N)NC(=O)[C@H](Cc2ccc(O)cc2)NC1=O |
| > 72 | CNCC(=O)N[C@@H](Cc1ccc(O)cc1)C(=O)N[C@H]1CSSC[C@@H](C(N)=O)NC(=O)[C@H](CO)NC(=O)[C@H](Cc2c[nH]c3ccccc23)NC(=O)[C@H](CO)NC(=O)CCNC(=O)[C@H](CCCNC(=N)N)NC(=O)[C@H](Cc2ccc(O)cc2)NC(=O)[C@H](C(C)C)NC1=O |

System: not listed separately
Assay: Stability in Sprague-Dawley rat CSF assessed as remaining peptide antagonistic activity for inhibition of binding of alkaline phosphatase-fused ephrin-A5 to immobilized EphA4 Fc incubated for 3 days by ELISA
Format: tissue-based, Cerebrospinal fluid
Conditions: in vitro, 72 h
Outline: as §1

| Stability | Structure (SMILES) |
| --- | --- |
| Stable | CC(C)[C@@H]1NC(=O)[C@@H](NC(=O)[C@H](Cc2ccc(O)cc2)NC(=O)[C@@H]2CCCN2C(=O)[C@@H](C)N)CSSC[C@@H](C(N)=O)NC(=O)[C@H](CO)NC(=O)[C@H](Cc2c[nH]c3ccccc23)NC(=O)[C@H](CO)NC(=O)CCNC(=O)[C@H](CCCNC(=N)N)NC(=O)[C@H](Cc2ccc(O)cc2)NC1=O |

System: HT-22
Assay: Cytotoxicity against mouse HT22 cells at 15 to 30 uM after 24 hrs by MTT assay
Format: cell-based
Conditions: ht-22, 24 h
Outline: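 HT22 neuronal cells were grown 24 h with 15 or 30 μM peptide, alongside controls receiving the matching DMSO concentration. Cell number was quantified by MTT, with averages ± SE from 5 measurements.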

| Structure (SMILES) | Activity |
| --- | --- |
| CC(C)[C@@H]1NC(=O)[C@@H](NC(=O)[C@H](Cc2ccc(O)cc2)NC(=O)[C@@H]2CCCN2C(=O)CCN)CSSC[C@@H](C(N)=O)NC(=O)[C@H](CCC(=O)O)NC(=O)[C@H](Cc2c[nH]c3ccccc23)NC(=O)[C@H](CCC(=O)O)NC(=O)CCNC(=O)[C@H](CCCNC(=N)N)NC(=O)[C@H](Cc2ccc(O)cc2)NC1=O | Non-Toxic |
